From ChEMBL document CHEMBL4038305, “Benzoxaborole Antimalarial Agents. Part 5. Lead Optimization of Novel Amide Pyrazinyloxy Benzoxaboroles and Identification of a Preclinical Candidate” (J Med Chem, 2017)

What was measured:
Plasmodium berghei [1] = assay: Antimalarial activity against Plasmodium berghei infected in Swiss Webster mouse assessed as mouse survival rate at 100 mg/kg administered once daily via oral gavage for 4 consecutive days beginning 1 hr after infection measured on day 10 post infection relative to control; format: functional
How it was run: (§1)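 Mice given an intraperitoneal injection of P. berghei-infected erythrocytes taken from a previously infected animal. Oral dosing once daily for 4 consecutive days, starting 1 h after infection. Vehicle: polyethylene glycol 300/propylene glycol/water (weight ratio 55/25/20). Percent survival recorded daily from day 4 to day 20. Chloroquine 30 mg/kg and vehicle-only groups served as controls.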

Plasmodium falciparum [2] = assay: Antimalarial activity against chloroquine-sensitive Plasmodium falciparum 3D7 infected in human erythrocytes assessed as reduction in [3H]-hypoxanthine incorporation preincubated for 24 hrs followed by [3H]-hypoxanthine addition measured after 24 hrs by scintillation counting method; format: functional, cell-based
How it was run: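 P. falciparum 3D7 cultures were exposed to the compound for 48 h, with atovaquone as the reference control. IC50 was taken from three replicates.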

[3] = Oral bioavailability in CD1 mouse at 5 mg/kg by HPLC/MS analysis; format: ADME, organism-based; conditions: in vivo
How it was run: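 Female CD-1 mice, male SD rats or beagle dogs given 5 mg/kg by iv injection or oral gavage. Formulation was PEG300/propylene glycol/water 55/25/20, pH 6. Blood samples analysed by HPLC–MS/MS; parameters include AUC0-inf extrapolated to infinity and terminal half-life.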

Plasmodium berghei [4] = assay: Antimalarial activity against Plasmodium berghei infected in Swiss Webster mouse assessed as mouse survival rate at 1.2 mg/kg administered once daily via oral gavage for 4 consecutive days beginning 1 hr after infection measured on day 7 post infection relative to control; format: functional; how it was run: as §1
Plasmodium berghei [5] = assay: Antimalarial activity against Plasmodium berghei infected in Swiss Webster mouse assessed as mouse survival rate at 3.7 mg/kg administered once daily via oral gavage for 4 consecutive days beginning 1 hr after infection measured on day 5 post infection relative to control; format: functional
How it was run: (§2)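 P. berghei-infected erythrocytes taken from a previously infected mouse were injected intraperitoneally. Oral dosing, once daily for 4 consecutive days, began 1 h after infection, in polyethylene glycol 300/propylene glycol/water (55/25/20 by weight). Chloroquine at 30 mg/kg was the positive control, with a vehicle-only group. Percent survival was recorded daily from day 4 to day 20.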

Plasmodium berghei [6] = assay: Antimalarial activity against Plasmodium berghei infected in Swiss Webster mouse assessed as mouse survival rate at 3.7 mg/kg administered once daily via oral gavage for 4 consecutive days beginning 1 hr after infection measured on day 7 post infection relative to control; format: functional; how it was run: as §2
[7] = AUC (0 to infinity) in CD1 mouse at 5 mg/kg, po via gavage by HPLC/MS analysis; format: ADME, organism-based; set-up: dose 5 mg/kg, time infinity, route oral; conditions: in vivo
Plasmodium berghei [8] = assay: Antimalarial activity against Plasmodium berghei infected in Swiss Webster mouse assessed as mouse survival rate at 100 mg/kg administered once daily via oral gavage for 4 consecutive days beginning 1 hr after infection measured on day 4 post infection relative to control; format: functional; how it was run: as §1
Plasmodium berghei [9] = assay: Antimalarial activity against Plasmodium berghei infected in Swiss Webster mouse assessed as mouse survival rate at 1.2 mg/kg administered once daily via oral gavage for 4 consecutive days beginning 1 hr after infection measured on day 4 post infection relative to control; format: functional; how it was run: as §1
Plasmodium berghei [10] = assay: Antimalarial activity against Plasmodium berghei infected in Swiss Webster mouse assessed as mouse survival rate at 200 mg/kg administered once daily via oral gavage for 4 consecutive days beginning 1 hr after infection measured on day 5 post infection relative to control; format: functional; how it was run: as §2
Plasmodium berghei [11] = assay: Antimalarial activity against Plasmodium berghei infected in Swiss Webster mouse assessed as mouse survival rate at 11 mg/kg administered once daily via oral gavage for 4 consecutive days beginning 1 hr after infection measured on day 7 post infection relative to control; format: functional; how it was run: as §2
Plasmodium berghei [12] = assay: Antimalarial activity against Plasmodium berghei infected in Swiss Webster mouse assessed as mouse survival rate at 1.2 mg/kg administered once daily via oral gavage for 4 consecutive days beginning 1 hr after infection measured on day 6 post infection relative to control; format: functional; how it was run: as §1
Plasmodium berghei [13] = assay: Antimalarial activity against Plasmodium berghei infected in Swiss Webster mouse assessed as mouse survival rate at 200 mg/kg administered once daily via oral gavage for 4 consecutive days beginning 1 hr after infection measured on day 8 post infection relative to control; format: functional; how it was run: as §2
Plasmodium berghei [14] = assay: Antimalarial activity against Plasmodium berghei infected in Swiss Webster mouse assessed as mouse survival rate at 100 mg/kg administered once daily via oral gavage for 4 consecutive days beginning 1 hr after infection measured on day 8 post infection relative to control; format: functional; how it was run: as §1
Plasmodium berghei [15] = assay: Antimalarial activity against Plasmodium berghei infected in Swiss Webster mouse assessed as mouse survival rate at 200 mg/kg administered once daily via oral gavage for 4 consecutive days beginning 1 hr after infection measured on day 9 post infection relative to control; format: functional; how it was run: as §2
[16] = Metabolic stability in human hepatocytes at 22 uM after 44 hrs; format: ADME, cell-based, Hepatocyte
Plasmodium berghei [17] = assay: Antimalarial activity against Plasmodium berghei infected in Swiss Webster mouse assessed as mouse survival rate at 0.4 mg/kg administered once daily via oral gavage for 4 consecutive days beginning 1 hr after infection measured on day 4 post infection relative to control; format: functional; how it was run: as §1
Plasmodium berghei [18] = assay: Antimalarial activity against Plasmodium berghei infected in Swiss Webster mouse assessed as mouse survival rate at 0.4 mg/kg administered once daily via oral gavage for 4 consecutive days beginning 1 hr after infection measured on day 5 post infection relative to control; format: functional; how it was run: as §1
Plasmodium falciparum [19] = assay: Antimalarial activity against Plasmodium falciparum 3D7 0087/N9 infected in NOD/SCID IL2R gamma null mouse assessed as reduction in parasitemia administered once daily via oral gavage for 4 consecutive days measured on day 4 post infection; format: functional; conditions: 3D7 0087/N9, po, 96 h
How it was run: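 Human-erythrocyte-engrafted NODscidIL2Rγnull mice carrying P. falciparum Pf3D70087/N9 in peripheral blood; compound given orally once daily for four consecutive days.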

Plasmodium berghei [20] = assay: Antimalarial activity against Plasmodium berghei infected in Swiss Webster mouse assessed as mouse survival rate at 0.1 mg/kg administered once daily via oral gavage for 4 consecutive days beginning 1 hr after infection measured on day 5 post infection relative to control; format: functional; how it was run: as §1
Plasmodium berghei [21] = assay: Antimalarial activity against Plasmodium berghei infected in Swiss Webster mouse assessed as mouse survival rate at 0.4 mg/kg administered once daily via oral gavage for 4 consecutive days beginning 1 hr after infection measured on day 6 post infection relative to control; format: functional; how it was run: as §1
Plasmodium berghei [22] = assay: Antimalarial activity against Plasmodium berghei infected in Swiss Webster mouse assessed as mouse survival rate at 0.1 mg/kg administered once daily via oral gavage for 4 consecutive days beginning 1 hr after infection measured on day 4 post infection relative to control; format: functional; how it was run: as §1
Plasmodium berghei [23] = assay: Antimalarial activity against Plasmodium berghei infected in Swiss Webster mouse assessed as mouse survival rate at 33 mg/kg administered once daily via oral gavage for 4 consecutive days beginning 1 hr after infection measured on day 8 post infection relative to control; format: functional; how it was run: as §2
Plasmodium berghei [24] = assay: Antimalarial activity against Plasmodium berghei infected in Swiss Webster mouse assessed as mouse survival rate at 33 mg/kg administered once daily via oral gavage for 4 consecutive days beginning 1 hr after infection measured on day 10 post infection relative to control; format: functional; how it was run: as §2
[25] = Metabolic stability in rat hepatocytes at 22 uM after 44 hrs; format: ADME, cell-based, Hepatocyte
Plasmodium berghei [26] = assay: Antimalarial activity against Plasmodium berghei infected in Swiss Webster mouse assessed as mouse survival rate at 33 mg/kg administered once daily via oral gavage for 4 consecutive days beginning 1 hr after infection measured on day 11 post infection relative to control; format: functional; how it was run: as §2
Plasmodium berghei [27] = assay: Antimalarial activity against Plasmodium berghei infected in Swiss Webster mouse assessed as mouse survival rate at 0.1 mg/kg administered once daily via oral gavage for 4 consecutive days beginning 1 hr after infection measured on day 6 post infection relative to control; format: functional; how it was run: as §1

| SMILES | survival at 100 mg/kg (Plasmodium berghei [1]) [%] | IC50 (Plasmodium falciparum [2]) [nM] | bioavailability [3] [%] | survival at 1.2 mg/kg (Plasmodium berghei [4]) [%] | survival at 3.7 mg/kg (Plasmodium berghei [5]) [%] | survival at 3.7 mg/kg (Plasmodium berghei [6]) [%] | AUC(0-inf) [7] [ng·h/mL] | survival at 100 mg/kg (Plasmodium berghei [8]) [%] | survival at 1.2 mg/kg (Plasmodium berghei [9]) [%] | survival at 200 mg/kg (Plasmodium berghei [10]) [%] | survival at 11 mg/kg (Plasmodium berghei [11]) [%] | survival at 1.2 mg/kg (Plasmodium berghei [12]) [%] | survival at 200 mg/kg (Plasmodium berghei [13]) [%] | survival at 100 mg/kg (Plasmodium berghei [14]) [%] | survival at 200 mg/kg (Plasmodium berghei [15]) [%] | survival at 0.4 mg/kg (Plasmodium berghei [17]) [%] | survival at 0.4 mg/kg (Plasmodium berghei [18]) [%] | ED90 (Plasmodium falciparum [19]) [mg/kg] | survival at 0.4 mg/kg (Plasmodium berghei [21]) [%] | survival at 33 mg/kg (Plasmodium berghei [23]) [%] | other results |
| --- | --- | --- | --- | --- | --- | --- | --- | --- | --- | --- | --- | --- | --- | --- | --- | --- | --- | --- | --- | --- | --- |
| Cc1c(Oc2cnc(C(=O)NCCO)cn2)ccc2c1B(O)OC2 | 0 | 1080 | 94 | 0 | 100 | 0 | 29600 | 100 | 100 | 100 | 0 | 100 | 80 | 40 | 80 | – | – | – | – | – | – |
| Cc1c(Oc2cnc(C(=O)N3CC(C)(O)C3)cn2)ccc2c1B(O)OC2 | 100 | 43 | 101 | 0 | 100 | 60 | 20700 | 100 | 100 | – | 100 | 100 | – | 100 | – | 100 | 100 | 0.85 | 100 | 100 | Stability [16]: Stable; survival at 0.1 mg/kg (Plasmodium berghei [20]): 100%; survival at 0.1 mg/kg (Plasmodium berghei [22]): 100%; survival at 33 mg/kg (Plasmodium berghei [24]): 100%; Stability [25]: Stable; survival at 33 mg/kg (Plasmodium berghei [26]): 100%; survival at 0.1 mg/kg (Plasmodium berghei [27]): 100% |
| Cc1c(Oc2cnc(C(=O)N[C@@H](CO)CC(F)(F)F)cn2)ccc2c1B(O)OC2 | 100 | 149 | 64 | 0 | 100 | 0 | 13400 | 100 | 100 | – | 0 | 100 | – | 100 | – | 100 | 100 | – | 100 | 100 | survival at 33 mg/kg (Plasmodium berghei [24]): 60%; survival at 33 mg/kg (Plasmodium berghei [26]): 0% |
| Cc1c(Oc2cnc(C(=O)NC(C)CO)cn2)ccc2c1B(O)OC2 (configuration not stated) | 40 | 994 | 85 | – | – | – | 33000 | 100 | – | – | 40 | – | – | 100 | – | – | – | – | – | 0 | – |
| CCC[C@H](CO)NC(=O)c1cnc(Oc2ccc3c(c2C)B(O)OC3)cn1 | 100 | 201 | 103 | 0 | 100 | 0 | 21600 | 100 | 100 | 100 | 0 | 100 | 100 | 100 | 100 | – | – | 2.5 | – | 100 | – |
